High-throughput results: PubChem BioAssay, several laboratories
CCR6 antag – blocks CCL20-driven beta-arrestin recruitment at human CCR6; CHO-K1 CCR6 PathHunter beta-arrestin, luminescence, CCL20-stimulated; hit rate 0.49% among 340,000; P51684; AID 493098; inhibition, % at 20 µM;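 active = compounds whose inhibition of the agonist-driven luminescence signal at 20 µM reaches about 50%, limit read from the data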;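 note: cells stimulated with CCL20 at 14 nM final; plate controls were DMSO with CCL20 for no effect and DMSO without agonist for full effect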
m5-HT2A agonist – activates the mouse 5-HT2A serotonin receptor; P35363; CHO-K1 mHTR2A beta-arrestin complementation, luminescence; percent of 30 µM serotonin response; activation, % at 7.6 µM; hit rate 0.66% among 360,000;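 active = activation above a run cutoff, the mean activation of all tested compounds plus 3 SD, cut at about 14% in these data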;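 note: 0% = plate median of compound wells and 100% = 30 µM serotonin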
CXCR6 block – CXCR6 (human) receptor inhibition; O00574; CHO-K1 PathHunter CXCR6 beta-arrestin, luminescence; inhibition, % at 20 µM; hit rate 0.36% among 360,000; AID 602244; in the data active = inhibition above about 34%, passing the limit was not always enough;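 note: antagonist mode with CXCL16 agonist at 10 nM final; 0% = 10 nM CXCL16 with DMSO and 100% = unstimulated wells without agonist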
Target sequence (O00574 whole entry, looked up): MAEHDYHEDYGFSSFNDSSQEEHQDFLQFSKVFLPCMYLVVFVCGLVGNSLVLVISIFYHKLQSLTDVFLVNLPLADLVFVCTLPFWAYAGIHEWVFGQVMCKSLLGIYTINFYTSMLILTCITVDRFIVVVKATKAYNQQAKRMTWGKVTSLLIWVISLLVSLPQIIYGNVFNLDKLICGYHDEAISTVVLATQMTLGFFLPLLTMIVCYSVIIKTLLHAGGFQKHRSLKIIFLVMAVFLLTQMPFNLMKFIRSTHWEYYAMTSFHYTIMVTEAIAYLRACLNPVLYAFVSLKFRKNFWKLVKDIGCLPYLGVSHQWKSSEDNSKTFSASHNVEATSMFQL
APJ antagonist – antagonists of human APJ apelin receptor; hit rate 0.32% among 330,000; inhibition, % at 20 µM; CHO-K1 APJ beta-arrestin complementation, luminescence;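 active = inhibition above about 40% at 20 µM, limit read from the data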;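 note: cells challenged with 10 nM apelin-13 agonist together with compound; plate controls were apelin-13 plus DMSO wells for no effect and DMSO wells lacking apelin-13 for full effect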
EBI2 antag – blocks human EBI2 receptor beta-arrestin signaling; P32249; EBI2 beta-arrestin recruitment, luminescence, 7a,25-OHC stimulated; inhibition, % at 5 µM; hit rate 0.81% among 360,000; in the data active = inhibition above about 38%;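 note: enzyme fragment complementation signal reports receptor beta-arrestin coupling in cells; 0% = agonist plus DMSO wells and 100% = wells without agonist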
APJ agonist – APJ receptor agonism; activation, % at 20 µM; CHO-K1 APJ PathHunter beta-arrestin, luminescence; 0% DMSO wells, 100% apelin; P35414; hit rate 0.11% among 330,000;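 active = activation more than six SD over the plate average, tested at 20 µM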;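 note: 0% = DMSO alone and 100% = apelin-13 at 10 nM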
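Test system: CHO-K1 APJ beta-arrestin complementation cell line | Compound: Single test compound dose, 20 µM final, 1% DMSO | Incubation: Compound 90 min 25 °C, reagent 1 h | Measured by: beta-gal luminescence | Read-out basis: APJ–arrestin association signal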
MOR ag counter – OPRM1 agonism in mouse HTR2A counterscreen; shares compounds with m5-HT2A agonist; U2OS OPRM1 beta-arrestin PathHunter, luminescence; DMSO 0%, DAMGO 9.3 µM 100%; activation, % at 9.3 µM; AID 624380; hit rate 5.3% among 2,300;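 active = mean activation above the mean of DMSO-only wells plus 3 SD, cut at about 0.5% in these data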
HTR2A ag conf – confirmation of mouse HTR2A serotonin receptor agonists; shares compounds with m5-HT2A agonist; CHO-K1 PathHunter beta-arrestin recruitment, luminescence; DMSO 0%, 30 µM serotonin 100%; hit rate 19% among 2,300; activation, % at 7.6 µM;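 active = mean activation across triplicates above the hit threshold derived in the original primary screen, cut at about 15% in these data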
* = called active by the depositor; · = no result given. Rows were chosen to be rich in hits. Some 2.2% of all compounds tested hit in one or more screens of this group.

SMILES	CCR6 antag	m5-HT2A agonist	CXCR6 block	APJ antagonist	EBI2 antag	APJ agonist	MOR ag counter	HTR2A ag conf
COc1ccc(S(=O)(=O)N2CCC(C(=O)NCc3ccncc3)CC2)cc1	9	-3	-7	-7	-12	1	·	·
O=C(CCS(=O)(=O)c1ccccc1Cl)NC1CCCCCC1	-10	21*	-2	-5	-6	-4	0	-1
O=C(Nc1ccccc1)N1CCN(c2nc3ccccc3s2)CC1	3	27*	-8	4	1	0	0	0
Cc1cc(C)n(-c2nc(SCC(=O)O)c3c4c(sc3n2)COC(C)(C)C4)n1	10	0	-5	-8	18	0	·	·
CC(C)(C)C(=O)NCc1ccc(C(=O)CSc2nnc(-c3ccncc3)n2C2CC2)s1	9	16*	-14	0	-7	-2	-1	-2
S=c1[nH]nc(-c2cccnc2)n1/N=C/C=C/c1ccccc1	0	16*	2	2	-7	-1	-1	0
O=C1CC(=O)Nc2cc(S(=O)(=O)N3CCOc4ccccc43)ccc2N1	-11	26*	-15	9	1	-1	-1	-2
COc1cc(CNCCc2ccccc2)cc(Cl)c1OCc1ccccc1	18	20*	-3	0	-7	-4	1.2*	3
N#Cc1c(-c2ccccc2)[nH]c(=S)[nH]c1=O	-1	22*	2	26	1	-1	-1	-4
O=C(CN1CCN(c2nc(-c3ccccc3)cs2)CC1)NNC(=O)c1ccc(Br)cc1	11	3	-10	-20	6	-3	·	·
C[C@@H](O)C#Cc1ccc2c(c1)O[C@H](CN(C)C(=O)Nc1ccccc1)[C@@H](C)CN([C@@H](C)CO)S2(=O)=O	·	15*	-2	·	-13	·	0	8
COc1ccc2c3c(n(C(=O)OC(C)(C)C)c2c1)C1CC=C(COC(C)=O)CN1CC3 (centres undefined)	·	-3	·	·	1	·	·	·
CCn1c(=O)ccc2cc([N+](=O)[O-])ccc21	16	14*	-7	-3	2	-2	-1	2
CC1=C(C(=O)N2CCCCCC2)CC(CC(=O)NCCCCc2ccccc2)C(=O)N1Cc1ccccc1 (centres undefined)	·	-2	8	·	8	·	·	·
CCc1ccc(NC(=O)c2sccc2-n2cccc2)cc1	3	15*	-4	-5	11	-2	0	-5
COCCNC(=O)C1(C)CCN(C(=O)c2ccc3ccccc3n2)C1 (centres undefined)	·	5	-2	·	5	·	·	·
CN1CCn2cnc(C(=O)Nc3ccc(CNC(=O)OC(C)(C)C)cc3)c2C1=O	·	16*	1	·	3	·	-1	-3
COC(=O)c1ccccc1-c1ccc(/C=N/NC(=O)c2cc3ccccc3o2)o1	3	-6	-2	-10	4	1	·	·
O=C(Nc1ccc2c(c1)OCCO2)C1c2ccccc2OCC(=O)N1CCCN1CCOCC1 (centres undefined)	·	4	2	·	-1	·	·	·
O=C(c1sccc1Br)N1CCN(Cc2ccc3c(c2)OCO3)CC1	6	-4	0	-4	5	-2	·	·
C=CCn1c(SCC(=O)NC2CC2)nnc1-c1ccccn1	-2	3	-2	-10	-3	9	·	·
CN(CC(=O)Nc1ccccc1Br)C(=O)c1cc2c(s1)CCCCC2	8	17*	-18	-1	-6	-3	0	0
S=c1[nH]nc2ccccn12	-1	21*	6	·	-15	·	-1	-4
CCOC(=O)/C(C#N)=C/c1c(N2CCN(c3cccc(Cl)c3)CC2)nc2c(C)cccn2c1=O	17	0	11	17	20	0	·	·
COc1ccc(S(=O)(=O)N2CCCCC2)cc1NC(=O)c1ccc(OC)c(OC)c1	7	15*	0	22	4	7	-1	-4
SMILES	CCR6 antag	m5-HT2A agonist	CXCR6 block	APJ antagonist	EBI2 antag	APJ agonist	MOR ag counter	HTR2A ag conf
C[C@@H](C(=O)Nc1ccc2ccccc2c1)[C@H]1C[C@]1(C)[C@H](NC(=O)c1cnccn1)c1ccccc1	2	-7	4	-4	10	-1	·	·
COc1ccc2c(c1)c(=O)oc1c(C)c(OCc3ccc(C(=O)O)cc3)ccc12	16	6	-2	·	6	·	·	·
Cc1ccc(C)c(-n2c(CNc3ccc(F)cc3)nnc2SCC(N)=O)c1	2	18*	2	13	2	0	-1	-4
CCCc1nc2c3ccccc3ccn2c1Cc1cccc(F)c1	·	3	14	·	9	·	·	·
COc1ccc(NCc2nnc(SCC(=O)c3ccc(OC)cc3)o2)cc1	2	1	-8	10	23	-2	·	·
COC(=O)N1CCCCC1c1cc(C(=O)Nc2cccc3c2CCCC3)no1 (centres undefined)	·	17*	4	·	20	·	0	-3
COc1ccc(-c2c(-c3cc(OC)cc(OC)c3)n(C)c3ccc(-c4ccc5[nH]ccc5c4)cc23)cc1	1	22*	1	-1	7	-1	-1	-3
COCCN1C[C@@H](CO)O[C@@H](n2cnc3c(NCCO)ncnc32)C1	·	-1	4	·	-5	·	·	·
N#CCC(=O)Nc1ccc(C(=O)OCC(=O)c2ccc3c(c2)NC(=O)CO3)cc1	9	25*	5	-8	3	0	-1	-4
CC(C)Cc1cc(C(=O)Nc2ccc(F)cc2F)no1	10	18*	-1	4	-5	3	-1	-3
COc1ccc(OC)c(C(O)c2ncc(-c3ccccc3OC)[nH]2)c1 (centres undefined)	·	-4	-6	·	-3	·	·	·
O=C(NCc1ccccc1Cl)C(=O)NCC1OCCN1S(=O)(=O)c1ccc(F)cc1 (centres undefined)	14	16*	3	-9	-1	-1	-1	-5
CCS(=O)(=O)N1CCN(C(=O)c2ccc3nc(C)c(N(C)C(=O)CCc4ccccc4)n3c2)CC1	·	-1	0	·	-4	·	·	·
C[C@@H]1ON(C)[C@H]2C[C@H]3c4[nH]c5ccccc5c4CCN3C[C@@H]12	·	22*	-3	·	-1	·	0	13
CN(C)C(=O)c1ccc(NC(=O)c2cc(-c3ccco3)nc3ccccc23)cc1	12	0	14	-32	1	2	·	·
O=C(CSc1nnc(Cc2cc(=O)[nH]c(=O)[nH]2)n1-c1ccc(Cl)cc1)N1CCc2ccccc21	·	·	·	5	·	-3	·	·
O=c1c2ccccc2c2ccccc2c(=O)n1Nc1ccccc1	·	20*	2	·	9	·	0	-2
